Test results from ChEMBL document CHEMBL1138494, “Human glucagon receptor antagonists with thiazole cores. A novel series with superior pharmacokinetic properties” (J Med Chem, 2009).

Target: T1, Gastric inhibitory polypeptide receptor (Homo sapiens, UniProt P48546)
T1 sequence (P48546 whole entry): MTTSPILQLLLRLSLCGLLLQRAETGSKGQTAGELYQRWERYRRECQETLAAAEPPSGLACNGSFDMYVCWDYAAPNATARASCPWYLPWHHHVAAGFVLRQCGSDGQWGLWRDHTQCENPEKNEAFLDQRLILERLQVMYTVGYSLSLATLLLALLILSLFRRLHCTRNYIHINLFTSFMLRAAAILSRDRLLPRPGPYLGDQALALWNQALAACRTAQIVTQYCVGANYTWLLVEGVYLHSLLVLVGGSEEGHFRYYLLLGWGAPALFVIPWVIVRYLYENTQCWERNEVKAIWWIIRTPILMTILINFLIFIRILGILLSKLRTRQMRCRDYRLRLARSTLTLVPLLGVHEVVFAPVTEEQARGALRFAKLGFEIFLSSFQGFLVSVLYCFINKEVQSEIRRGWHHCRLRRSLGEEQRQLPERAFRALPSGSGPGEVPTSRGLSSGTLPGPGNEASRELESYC
Test: Displacement of [125I]porcine GIP from human recombinant GIPR receptor expressed in BHK cells by scintillation proximity assay
Format: cell-based
Details: not given

IC50	Compound
207 nM	O=C(O)CCNC(=O)c1ccc(CN(c2ccc(C3=CCCCC3)cc2)c2nc(-c3ccc(OC(F)(F)F)cc3)cs2)cc1
1000 nM	O=C(O)CCNC(=O)c1ccc(CN(c2ccc(C3=CCCCC3)cc2)c2nc(-c3ccc(Cl)cc3)c(-c3ccccc3)s2)cc1

Tested on: not listed separately
Test: Clearance in fasted Sprague-Dawley rat at 1.9 mg/kg, iv and 3.7 mg/kg, po by HTLC-MS/MS analysis
Format: ADME, organism-based
Details: in vivo
How it was run: (§1)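 Rats were dosed intravenously and perorally in separate arms, and plasma concentration-time profiles were obtained. Half-life was taken from the iv arm. Clearance, oral bioavailability, Cmax and Tmax were derived from the profiles.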

clearance	Compound
34 mL/min/kg	O=C(O)CCNC(=O)c1ccc(CN(c2ccc(C3=CCCCC3)cc2)c2nc(-c3ccc(OC(F)(F)F)cc3)cs2)cc1

Tested on: not listed separately
Test: Half life in fasted Sprague-Dawley rat plasma at 1.9 mg/kg, iv by HTLC-MS/MS analysis
Format: ADME, organism-based
Parameters: dose 1.9 mg/kg, route intravenous
Details: not given
How it was run: as §1

half-life	Compound
0.717 h	O=C(O)CCNC(=O)c1ccc(CN(c2ccc(C3=CCCCC3)cc2)c2nc(-c3ccc(OC(F)(F)F)cc3)cs2)cc1

Tested on: not listed separately
Test: Oral bioavailability in fasted Sprague-Dawley rat at 3.7 mg/kg by HTLC-MS/MS analysis
Format: ADME, organism-based
Details: in vivo
How it was run: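 Separate intravenous and peroral dosing arms per compound, with plasma concentration followed against time. Oral bioavailability (F_po) is reported per compound together with the intravenous half-life and clearance. The dose used for each arm is listed per compound.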

bioavailability	Compound
3%	O=C(O)CCNC(=O)c1ccc(CN(c2ccc(C3=CCCCC3)cc2)c2nc(-c3ccc(OC(F)(F)F)cc3)cs2)cc1

Tested on: not listed separately
Test: Cmax in fasted Sprague-Dawley rat at 1.9 mg/kg, iv and 3.7 mg/kg, po by HTLC-MS/MS analysis
Format: ADME, organism-based
Details: in vivo
How it was run: as §1

Cmax	Compound
47 ng/mL	O=C(O)CCNC(=O)c1ccc(CN(c2ccc(C3=CCCCC3)cc2)c2nc(-c3ccc(OC(F)(F)F)cc3)cs2)cc1

Tested on: not listed separately
Test: Tmax in fasted Sprague-Dawley rat at 1.9 mg/kg, iv and 3.7 mg/kg, po by HTLC-MS/MS analysis
Format: ADME, organism-based
Details: in vivo
How it was run: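 Plasma concentration–time profiles were recorded after separate intravenous and peroral dosing at the per-compound doses listed. T_max is reported in min alongside C_max (ng/mL), intravenous half-life and clearance ((mL/min)/kg).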

Tmax	Compound
1.5 h	O=C(O)CCNC(=O)c1ccc(CN(c2ccc(C3=CCCCC3)cc2)c2nc(-c3ccc(OC(F)(F)F)cc3)cs2)cc1

Species: Homo sapiens
Test: Selectivity ratio of IC50 for human recombinant glucagon receptor to IC50 for human recombinant GIPR
Details: not given
How it was run: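 Competition binding of compounds to recombinant human glucagon and GIP receptors on BHK cell membranes, run in parallel as a scintillation proximity assay and, for selected compounds, as a membrane filtration assay.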

fold change (FC)	Compound
5	O=C(O)CCNC(=O)c1ccc(CN(c2ccc(C3=CCCCC3)cc2)c2nc(-c3ccc(OC(F)(F)F)cc3)cs2)cc1
5	O=C(O)CCNC(=O)c1ccc(CN(c2ccc(C3=CCCCC3)cc2)c2nc(-c3ccc(Cl)cc3)c(-c3ccccc3)s2)cc1

Species: Homo sapiens
Test: Selectivity for human recombinant glucagon receptor over human GLP1R
Details: not given

fold change (FC)	Compound
> 50	O=C(O)CCNC(=O)c1ccc(CN(c2ccc(C3=CCCCC3)cc2)c2nc(-c3ccc(OC(F)(F)F)cc3)cs2)cc1
> 50	O=C(O)CCNC(=O)c1ccc(CN(c2ccc(C3=CCCCC3)cc2)c2nc(-c3ccc(Cl)cc3)c(-c3ccccc3)s2)cc1

Target: Glucagon receptor (Homo sapiens, UniProt P47871)
Test: Displacement of [125I]porcine glucagon from human recombinant glucagon receptor expressed in BHK cells by scintillation proximity assay
Format: cell-based
Details: not given

Chain of Glucagon receptor (P47871 whole entry): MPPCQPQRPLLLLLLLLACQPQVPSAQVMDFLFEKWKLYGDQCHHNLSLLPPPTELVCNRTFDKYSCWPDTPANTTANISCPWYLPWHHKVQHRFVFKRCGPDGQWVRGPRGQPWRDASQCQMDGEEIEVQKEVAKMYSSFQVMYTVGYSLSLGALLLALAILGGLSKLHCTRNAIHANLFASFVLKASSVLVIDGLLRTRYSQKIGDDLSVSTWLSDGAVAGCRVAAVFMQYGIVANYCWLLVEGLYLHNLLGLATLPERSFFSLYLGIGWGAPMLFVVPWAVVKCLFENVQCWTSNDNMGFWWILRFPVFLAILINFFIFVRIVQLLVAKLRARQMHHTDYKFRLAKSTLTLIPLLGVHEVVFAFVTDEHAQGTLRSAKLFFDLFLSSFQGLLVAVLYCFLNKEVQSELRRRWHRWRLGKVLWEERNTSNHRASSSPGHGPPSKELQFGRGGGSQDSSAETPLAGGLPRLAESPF

IC50	Compound
36 nM	O=C(O)CCNC(=O)c1ccc(CN(c2ccc(C3=CCCCC3)cc2)c2nc(-c3ccc(OC(F)(F)F)cc3)cs2)cc1
86 nM	O=C(O)CCNC(=O)c1ccc(CN(c2ccc(C3=CCCCC3)cc2)c2nc(-c3ccc(Cl)cc3)c(-c3ccccc3)s2)cc1
